Activity calls are given as the source filed them. The calls are words filed in the database; no cut-off is given here.
Key:
[1] = Evaluated for antidepressant activity by its ability to inhibit tetrabenazine-induced (TBZ) ptosis in mice; type: functional; conditions: Mus musculus
In short: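 Mice given tetrabenazine to induce ptosis; inhibition of ptosis scored. Compounds were screened at 20 mg/kg ip. […] ">20" marks activity at the 20 mg/kg ip screening dose without a dose-response run.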

Mus musculus = species on record: Mus musculus; assay: Evaluated for antidepressant activity by its ability to inhibit tetrabenazine-induced (TBZ) ptosis in mice; Inactive; type: functional, organism-based

SMILES | ED50 [1] [mg/kg] | ED50 (Mus musculus)
CC1c2cccc3c2N(CC3)c2ccccc2N1C(=O)CCN1CCN(c2ccccc2)CC1 (stereo unspecified) | > 20 | 
CN(C)CCCN1Cc2cccc3c2N(CC3)c2ccccc21.Cl.Cl | 16 | 
CNCCCN1c2ccccc2N2CCc3cccc(c32)C1C.Cl.Cl (stereo unspecified) | 9.5 | 
Br.Br.CNCCN1c2ccccc2N2CCc3cccc(c32)C1C (stereo unspecified) | 8 | 
Br.Br.CC1c2cccc3c2N(CC3)c2ccccc2N1CCN (stereo unspecified) | 2.2 | 
CNCCC(=O)N1c2ccccc2N2CCc3cc(Cl)cc(c32)C1C (stereo unspecified) |  | inactive
CNCCCN1c2ccccc2CCc2ccccc21 [DESIPRAMINE] | 1.5 | 
CC1c2cc(Cl)cc3c2N(CC3)c2ccccc2N1C(=O)CN(C)C (stereo unspecified) |  | inactive
Br.CC1c2cccc3c2N(CC3)c2ccccc2N1CCN(C)C (stereo unspecified) | 5 | 
CC1c2cccc3c2N(CC3)c2ccccc2N1C(=O)CN(C)C (stereo unspecified) | 13.5 | 
CN(C)CCC(=O)N1Cc2cccc3c2N(CC3)c2ccccc21 | > 20 | 
CN(C)CCC(=O)N1c2ccccc2N2CCc3cccc(c32)C1C1CCCCC1.Cl (stereo unspecified) | > 20 | 
CCN(CC)CCC(=O)N1c2ccccc2N2CCc3cccc(c32)C1C (stereo unspecified) | > 20 | 
CC1c2cccc3c2N(CC3)c2ccccc2N1C(=O)CCCN(C)C.Cl (stereo unspecified) | > 20 | 
Br.Br.CCCNCCN1c2ccccc2N2CCc3cccc(c32)C1C (stereo unspecified) | > 20 | 
CCCNCCC(=O)N1c2ccccc2N2CCc3cccc(c32)C1C.Cl (stereo unspecified) | > 20 | 

SMILES | ED50 [1] [mg/kg] | ED50 (Mus musculus)
CNCCN1c2ccccc2N2CCc3cc(Cl)cc(c32)C1C (stereo unspecified) |  | inactive
CCCNCC(=O)N1c2ccccc2N2CCc3cccc(c32)C1C (stereo unspecified) | > 20 | 
CNCC(=O)N1c2ccccc2N2CCc3cc(Cl)cc(c32)C1C (stereo unspecified) |  | inactive
CC1c2cccc3c2N(CC3)c2ccccc2N1C(=O)CCN1CCCCC1 (stereo unspecified) | > 20 | 
CNCCN1Cc2cccc3c2N(CC3)c2ccccc21.O=C(O)C(=O)O | > 20 | 
Br.Br.CNCCCN1Cc2cccc3c2N(CC3)c2ccccc21 | 1.5 | 
CNCCCN1c2ccccc2N2CCc3cc(Cl)cc(c32)C1C (stereo unspecified) |  | inactive
CN(C)CC(=O)N1Cc2cccc3c2N(CC3)c2ccccc21 | > 20 | 
CNCC(=O)N1Cc2cccc3c2N(CC3)c2ccccc21 | > 20 | 
CC1c2cc(Cl)cc3c2N(CC3)c2ccccc2N1C(=O)CCN(C)C (stereo unspecified) |  | inactive
CN(C)CCN1c2ccccc2N2CCc3cccc(c32)C1CCc1ccccc1.O=C(O)C(=O)O (stereo unspecified) | > 20 | 
CNCCC(=O)N1c2ccccc2N2CCc3cccc(c32)C1C (stereo unspecified) | 4 | 
CC1c2cccc3c2N(CC3)c2ccccc2N1C(=O)CCN(C)C (stereo unspecified) | 16 | 
CNCC(=O)N1c2ccccc2N2CCc3cccc(c32)C1C (stereo unspecified) | 2 | 
CN(C)CCC=C1c2ccccc2CCc2ccccc21 [AMITRIPTYLINE] | 4.5 | 
